Activity calls are given as the source filed them.
What was measured:
Mus musculus [1] = assay: Hypoglycemic activity in ob/ob mouse assessed as decrease in HbA1c levels administered daily via oral gavage for 31 days; assay type: functional, organism-based
How it was run: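 Male ob/ob mice, n = 10 per group, daily gavage at 0.3, 1.0 or 3.0 mg/kg in soybean vehicle. Fasting and free-diet blood glucose and HbA1c measured.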

Mus musculus [2] = assay: Hypolipidemic activity in C57BL/6J DIO mouse assessed as decrease in serum total cholesterol levels at 0.3 to 3 mg/kg administered daily via oral gavage for 5 weeks; assay type: functional, organism-based
How it was run: (§1)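 High-fat-diet male C57BL/6J mice, n = 8 per group, daily gavage at 0.3–3.0 mg/kg in soybean vehicle for 5 weeks. Serum total cholesterol, triglycerides and free fatty acids measured.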

Mus musculus [3] = assay: Hypolipidemic activity in C57BL/6J DIO mouse assessed as decrease in plasma free fatty acid levels at 0.3 to 3 mg/kg administered daily via oral gavage for 5 weeks; assay type: functional, organism-based; how it was run: as §1
Mus musculus [4] = assay: Hypoglycemic activity in C57BL/6J DIO mouse assessed as increase in insulin sensitive index at 0.3 to 3 mg/kg administered daily via oral gavage for 5 weeks; assay type: functional, organism-based
How it was run: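 Male high-fat-diet C57BL/6J mice, daily gavage at 0.3–3.0 mg/kg for 5 weeks. ISI calculated as […].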

Alistipes = assay: Decrease in Alistipes levels in cecum of ob/ob mouse at 3 mg/kg administered daily via oral gavage for 31 days by 16S rRNA gene high-throughput sequencing method; assay type: functional, organism-based
How it was run: (§2)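 Male ob/ob mice dosed daily by gavage at 1.0 or 3.0 mg/kg, compared with vehicle group. DNA extracted from about 150 mg caecum contents. 16S rRNA V3–V4 region amplified and sequenced on Illumina HiSeq PE250. Community compared by NMDS/MRPP; discriminant taxa identified by LEfSe.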

Mus musculus [5] = assay: Downregulation of Nos2 mRNA expression in ob/ob mouse ileum at 3 mg/kg administered daily via oral gavage for 31 days by RNA-seq analysis; assay type: functional, organism-based
Selenomonas = assay: Decrease in Selenomonas levels in cecum of ob/ob mouse at 3 mg/kg administered daily via oral gavage for 31 days by 16S rRNA gene high-throughput sequencing method; assay type: functional, organism-based; how it was run: as §2
Mus musculus [6] = assay: Upregulation of ZO-1 mRNA expression in ob/ob mouse ileum at 3 mg/kg administered daily via oral gavage for 31 days by RNA-seq analysis; assay type: functional, organism-based
Mus musculus [7] = assay: Upregulation of occludin mRNA expression in ob/ob mouse ileum at 3 mg/kg administered daily via oral gavage for 31 days by RNA-seq analysis; assay type: functional, organism-based
Mus musculus [8] = assay: Hypoglycemic activity in antibiotic-treated ob/ob mouse assessed as decrease in blood glucose AUC at 3 mg/kg administered daily via oral gavage for 3 weeks by OGTT; assay type: functional, organism-based
How it was run: (§3)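 Male ob/ob mice pretreated three weeks with ampicillin (1 g/L), vancomycin, neomycin, gentamycin and erythromycin. Groups of n = 8 given 3.0 mg/kg/day orally in soybean vehicle versus vehicle. Plasma and hepatic lipids, fasting glucose, OGTT (glucose 2 g/kg after overnight fast) and HbA1c measured.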

Mus musculus [9] = assay: In vivo inhibition of alpha-glucosidase activity in ob/ob mouse assessed as accumulation of carbohydrate in lower part of small intestine at 3 mg/kg administered daily via oral gavage for 31 days; assay type: functional, organism-based
Mus musculus [10] = assay: Hypolipidemic activity in ob/ob mouse assessed as decrease in plasma LDL-C levels at 3 mg/kg administered daily via oral gavage for 31 days relative to vehicle-treated control; assay type: functional; design: scale not given: the % may be the effect or the level left
Oscillibacter = assay: Decrease in Oscillibacter levels in cecum of ob/ob mouse at 3 mg/kg administered daily via oral gavage for 31 days by 16S rRNA gene high-throughput sequencing method; assay type: functional, organism-based; how it was run: as §2
Mus musculus [11] = assay: Hypoglycemic activity in antibiotic-treated ob/ob mouse assessed as decrease in fasting blood glucose levels at 3 mg/kg administered daily via oral gavage for 3 weeks; assay type: functional, organism-based; how it was run: as §3
Mus musculus [12] = assay: Hypolipidemic activity in ob/ob mouse assessed as decrease in serum ALT levels at 0.3 to 3 mg/kg administered daily via oral gavage for 31 days; assay type: functional, organism-based
Mus musculus [13] = assay: Reduction of plasma LPS levels in antibiotic-treated ob/ob mouse at 3 mg/kg administered daily via oral gavage for 3 weeks by ELISA; assay type: functional, organism-based
How it was run: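 Male ob/ob mice treated daily by gavage (soybean vehicle); plasma LPS and TNF-α quantified by ELISA kits. For antibiotic groups, ob/ob mice first received an oral antibiotic cocktail (ampicillin 1 g/L, vancomycin, neomycin, gentamycin, erythromycin) for three weeks, then 3.0 mg/kg/day; n = 8 per group.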

Mus musculus [14] = assay: Antiobesity activity in ob/ob mouse assessed as reduction in absolute fat mass at 3 mg/kg administered daily via oral gavage for 31 days; assay type: functional, organism-based
How it was run: (§4)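 Male ob/ob mice, n = 10 per group, grouped by blood glucose and body weight. Daily gavage at 0.3, 1.0 or 3.0 mg/kg in soybean vehicle, with soybean vehicle controls and C57BL/6J controls. Body weight, cumulative food intake, LEE index, fat mass and lean mass recorded. Mean ± SEM, one-way ANOVA with Tukey test.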

Mus musculus [15] = assay: Toxicity in C57BL/6J mouse assessed as effect on body weight at 30 mg/kg administered daily via oral gavage for 3 months; assay type: organism-based; conditions: in vivo
How it was run: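 Long-term safety study in C57BL/6J mice, 20 male and 20 female, sorted by gender, blood glucose and body weight into four groups (n = 10 each). Treated groups of each sex got 30.0 mg/kg daily by oral gavage in soybean vehicle. Vehicle groups got an equal volume of soybean. Dosing ran three months, with behavior, survival, body weight, blood glucose, liver function and organ coefficients recorded.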

Alphaproteobacteria = assay: Decrease in Alphaproteobacteria levels in cecum of ob/ob mouse at 1 to 3 mg/kg administered daily via oral gavage for 31 days by 16S rRNA gene high-throughput sequencing method; assay type: functional, organism-based; how it was run: as §2
[16] = Inhibition of rat small intestinal mucosal alpha-glucosidase using p-nitrophenyl-alpha-D-glucopyranoside as substrate after 40 mins by colorimetric method
How it was run: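 Rat small intestinal mucosal α-glucosidase; several compound concentrations, each run three times in parallel; phosphate-buffer control replaces compound, blank replaces enzyme. Absorbance at 405 nm; % inhibition = blank-corrected OD of test versus control; IC50 derived from the concentration gradient.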

Mus musculus [17] = assay: Hypolipidemic activity in ob/ob mouse assessed as decrease in liver LDL-C levels at 0.3 to 3 mg/kg administered daily via oral gavage for 31 days; assay type: functional, organism-based
Mus musculus [18] = assay: Hypolipidemic activity in ob/ob mouse assessed as decrease in liver triglyceride levels at 0.3 to 3 mg/kg administered daily via oral gavage for 31 days; assay type: functional, organism-based
Mus musculus [19] = assay: Antifibrotic activity in ob/ob mouse assessed as decrease in TGF-beta1 expression in liver at 3 mg/kg administered daily via oral gavage for 31 days by immunohistochemical staining-based microscopic method; assay type: functional, organism-based
[20] = AUC (0 to t) in Sprague-Dawley rat at 2 mg/kg, po; assay type: ADME, organism-based; conditions: in vivo
How it was run: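 Male Sprague-Dawley rats (n = 6, 0.21–0.23 kg), single oral dose 2.0 mg/kg. Orbital blood sampled 0–16 h into heparinized tubes. Plasma was protein-precipitated with methanol, with internal standard added. Quantified by UPLC-ESI(+)-QTOF-MS in SIM mode on a C18 column with a methanol/0.3% formic acid water gradient. Linear range 0.54–107 ng/ml.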

Mus musculus [21] = assay: Antiobesity activity in ob/ob mouse assessed as reduction in LEE index at 3 mg/kg administered daily via oral gavage for 31 days relative to vehicle-treated control; assay type: functional, organism-based; how it was run: as §4

CC(C)=CCC/C(C)=C/CCC1=C[C@H](c2ccc(C(C)(C)C)cc2)OC1=O
active: Activity (Mus musculus [1]) Dose-dependent effect | Activity (Mus musculus [2]) | Activity (Mus musculus [3]) | Activity (Mus musculus [4]) | Activity (Alistipes) | Activity (Mus musculus [5]) | Activity (Selenomonas) | Activity (Mus musculus [6]) | Activity (Mus musculus [7]) | inhibition (Mus musculus [9]) | Activity (Oscillibacter) | Activity (Mus musculus [12]) | Activity (Mus musculus [14]) | Activity (Alphaproteobacteria) | Activity (Mus musculus [17]) | Activity (Mus musculus [18]) | Activity (Mus musculus [19]) | Activity (Mus musculus [21])
51%: Activity (Mus musculus [10])
inactive: Activity (Mus musculus [8]) | Activity (Mus musculus [11]) | Activity (Mus musculus [13])
274 ng·h/mL: AUC(0-t) [20]
60 nM: IC50 [16]
Non-Toxic: Activity (Mus musculus [15])
